Experiments:
[1] = target: Human immunodeficiency virus type 1 reverse transcriptase (Human immunodeficiency virus 1) (UniProt Q72547); assay: Inhibition of DNA polymerase activity of HIV-1 reverse transcriptase (at 50 uM)
How it was run: (§1)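 Recombinant HIV-1 RT (BH-10 proviral clone, E. coli-expressed, purified to homogeneity, ~66 kDa) preincubated 5 min at 30 °C with test compound (50 μM for DNA polymerase, 200 μM for RNase H); reaction started with substrate, 30 min at 37 °C; residual activity expressed relative to initial linear rate without drug.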

[2] = target: Human immunodeficiency virus type 1 reverse transcriptase (Human immunodeficiency virus 1) (UniProt Q72547); assay: Inhibition of Ribonuclease H activity of HIV-1 reverse transcriptase (at 200 uM); how it was run: as §1
[3] = tested on: MT4; assay: 50% cytotoxic concentration was determined on HIV-1 (HTLV-IIIB) in MT-4 cells; format: functional; settings: Homo sapiens
[4] = tested on: MT4; assay: 50% effective antiviral concentration was determined on HIV-1 (HTLV-IIIB) in MT-4 cells; format: functional, cell-based; settings: Homo sapiens
[5] = target: Human immunodeficiency virus type 1 reverse transcriptase (Human immunodeficiency virus 1, UniProt Q72547); assay: The 50% inhibitory concentration was measured as inhibition of Ribonuclease H activity of reverse transcriptase

Initial activity [1] | Initial activity [2] | IC50 [5] | Compound | CC50 [3] | EC50 [4]
13% | 16% | – | O=C(CCCCCCCCCCC(=O)Nc1ccc(S(=O)(=O)O)c2cccc(S(=O)(=O)O)c12)Nc1ccc(S(=O)(=O)O)c2cccc(S(=O)(=O)O)c12 | – | –
0.02% | 3% | 47.6 µM | CCCCCCCCCCCCCCCC(=O)Nc1c(O)cc(S(=O)(=O)O)c2ccccc12 | 21 µM | > 21 µM
94% | 70% | – | O=C(CCCCCCCCC(=O)Nc1ccc(S(=O)(=O)O)c2ccccc12)Nc1ccc(S(=O)(=O)O)c2ccccc12 | – | –
0.16% | 2.8% | 27.5 µM | CCCCCCCCCCCCCCCC(=O)Nc1ccc(S(=O)(=O)O)c2cccc(S(=O)(=O)O)c12 | 225 µM | 100 µM
100% | 98% | – | CCCCCCCCCCCCCCCC(=O)Nc1ccc(S(=O)(=O)O)c2ccccc12 | 47 µM | > 47 µM
0.2% | 68% | – | CCCCCCCCCCCCCCCc1nc2c(cc(S(=O)(=O)O)c3ccccc32)o1 | 42 µM | > 42 µM
100% | 32% | – | O=C(CCCCCCCCCCC(=O)Nc1ccc(S(=O)(=O)O)c2ccccc12)Nc1ccc(S(=O)(=O)O)c2ccccc12 | > 500 µM | 260 µM
6.5% | 7.5% | – | CCCCCCCCCCCCCCCC(=O)Oc1cc(S(=O)(=O)O)c2ccccc2c1N | 38 µM | > 38 µM
0% | 27% | – | CCCCCCCCCCCCCCCC(=O)Oc1cc(S(=O)(=O)O)cc2cc(S(=O)(=O)O)cc(OC(=O)CCCCCCCCCCCCCCC)c12 | – | –
0.03% | 5.3% | – | CCCCCCCCCCCCCCCC(=O)Nc1c(OC(=O)CCCCCCCCCCCCCCC)cc(S(=O)(=O)O)c2ccccc12 | 41 µM | > 41 µM

Second part, the molecule before the results:

Compound | Initial activity [1] | Initial activity [2] | IC50 [5] | CC50 [3] | EC50 [4]
Nc1ccc(S(=O)(=O)O)c2ccccc12 | 100% | 88% | – | – | –
O=S(=O)(O)c1cccc2ccc(OS(=O)(=O)c3cccc4c(S(=O)(=O)Oc5ccc6cccc(S(=O)(=O)O)c6c5)cccc34)cc12 | 25% | 17% | – | – | –
Cc1cc(C)c(S(=O)(=O)Oc2ccc3cccc(S(=O)(=O)O)c3c2)c(C)c1S(=O)(=O)Oc1ccc2cccc(S(=O)(=O)O)c2c1 | 13% | 23% | – | 228 µM | 42 µM
O=C(CCCCCCCCC(=O)Nc1cc(S(=O)(=O)O)cc2cc(S(=O)(=O)O)cc(O)c12)Nc1cc(S(=O)(=O)O)cc2cc(S(=O)(=O)O)cc(O)c12 | 0% | 30% | – | – | –
Nc1ccc(S(=O)(=O)O)c2cccc(S(=O)(=O)O)c12 | 100% | 100% | – | – | –
O=C(Nc1ccc(S(=O)(=O)O)c2cccc(S(=O)(=O)O)c12)c1ccc(C(=O)Nc2ccc(S(=O)(=O)O)c3cccc(S(=O)(=O)O)c23)cc1 | 90% | 92% | – | – | –
O=C(CCCCCCC(=O)Nc1ccc(S(=O)(=O)O)c2ccccc12)Nc1ccc(S(=O)(=O)O)c2ccccc12 | 90% | 59% | – | – | –
O=C(CCCCCCC(=O)Nc1ccc(S(=O)(=O)O)c2cccc(S(=O)(=O)O)c12)Nc1ccc(S(=O)(=O)O)c2cccc(S(=O)(=O)O)c12 | 100% | 84% | – | – | –
O=S(=O)(O)c1cccc2ccc(OS(=O)(=O)c3ccc(-c4ccc(S(=O)(=O)Oc5ccc6cccc(S(=O)(=O)O)c6c5)cc4)cc3)cc12 | 0% | 48% | – | – | –
O=C(O)c1cc(NS(=O)(=O)c2cccc3c(S(=O)(=O)Nc4cc(C(=O)O)c(O)c(S(=O)(=O)O)c4)cccc23)cc(S(=O)(=O)O)c1O | 46% | 75% | – | – | –
O=S(=O)(O)c1cc(S(=O)(=O)O)c2cc(NS(=O)(=O)c3cccc4c(S(=O)(=O)Nc5ccc6cc(S(=O)(=O)O)cc(S(=O)(=O)O)c6c5)cccc34)ccc2c1 | 16% | 51% | – | – | –
Cc1cc(C)c(S(=O)(=O)Nc2cc(C(=O)O)c(O)c(S(=O)(=O)O)c2)c(C)c1S(=O)(=O)Nc1cc(C(=O)O)c(O)c(S(=O)(=O)O)c1 | 2% | 32% | – | – | –
O=S(=O)(O)c1ccc2c(OS(=O)(=O)c3cccc4c(S(=O)(=O)Oc5cc(S(=O)(=O)O)cc6cc(S(=O)(=O)O)ccc56)cccc34)cc(S(=O)(=O)O)cc2c1 | 0% | 43% | 215 µM | 322 µM | 39 µM
O=C(CCCCCCCCC(=O)Nc1ccc(S(=O)(=O)O)c2cccc(S(=O)(=O)O)c12)Nc1ccc(S(=O)(=O)O)c2cccc(S(=O)(=O)O)c12 | 54% | 57% | – | – | –
CC(C)CCCC(C)C1CCC2C3CC=C4CC(OC(=O)Nc5cc(S(=O)(=O)O)cc6cc(S(=O)(=O)O)cc(O)c56)CC[C@]4(C)C3CC[C@]12C (stereo not given in full) | 0% | 0% | – | > 500 µM | > 500 µM
O=C(Oc1cc(S(=O)(=O)O)cc2cc(S(=O)(=O)O)ccc12)c1ccc(-c2ccc(C(=O)Oc3cc(S(=O)(=O)O)cc4cc(S(=O)(=O)O)ccc34)cc2)cc1 | 0.2% | 0% | 14.4 µM | > 500 µM | 81.5 µM
O=S(=O)(O)c1cc(S(=O)(=O)O)c2cc(NS(=O)(=O)c3ccc(-c4ccc(S(=O)(=O)Nc5ccc6cc(S(=O)(=O)O)cc(S(=O)(=O)O)c6c5)cc4)cc3)ccc2c1 | 0.9% | 28% | – | – | –
